Experimental data collected from several papers.
Protocols differ between the studies behind these lines.
Observed: cell growth or viability

`CCOc1ccc(C(=O)CC(SCc2ccc(Cl)cc2)C(=O)OC)cc1` (stereo not shown) gave an EC50 of 21 µM (WM 266-4; MTT; 48 h).
The EC50 of `C[C@H]1CNCCCN1c1nccc(-c2noc([C@@]3(C)CCCc4sc(N)c(C#N)c43)n2)n1` is reported as over 1 µM (NCI-H727; 5 days).
For `COc1ccc(-c2oc3ccc(O)c(CN4CCCCC4)c3c2C(=O)NCc2cn(Cc3ccccc3)nn2)cc1`, the IC50 was 8 µM (J774.A1; resazurin; 18 h).
For `Cc1nc(Nc2ncc(C(=O)Nc3c(C)cccc3Cl)s2)cc(N2CC[C@H](O)C2)n1`, the inhibition was 37% (JeKo-1; ATP luminescence; 10 µM; 72 h).
`C#CCNC(=O)c1c(-c2ccc(OC)cc2)oc2ccc(O)c(CN3CCCCC3)c12` has an IC50 of 27.8 µM (J774.A1; resazurin; 18 h).
With `O=c1cc(OCc2cc(-c3ccc(C(F)(F)F)cc3)no2)c2ccccc2o1` the IC50 was over 100 µM (DND41; MTS; 72 h).
For `C[C@H]1CNCCN1c1nccc(-c2onc3c2CCC[C@@]32CCCc3sc(N)c(C#N)c32)n1`, the EC50 was 0.406 µM (NCI-H727; 5 days).
The IC50 of `Clc1ccc(-c2cc(CNc3cccc4cccnc34)on2)c(Cl)c1` is reported as 53.9 µM (DND41; MTS; 72 h).
`Nc1cccc2c1C(=O)N(C1CCC(=O)NC1=O)C2=O` (stereo not shown) gave an IC50 of 0.36 µM (OCI-Ly10; CCK-8; 7 days).
With `C[C@H]1CNCCCN1c1nccc(-c2noc3c2CCC[C@@]32CCCc3sc(N)c(C#N)c32)n1` the EC50 was 0.399 µM (NCI-H727; 5 days).
With `O=c1cc(OCc2cc(-c3ccccn3)no2)c2ccccc2o1` the IC50 was over 100 µM (DND41; MTS; 72 h).
`C[C@H]1CN(C)CCCN1c1nccc(-c2noc([C@@]3(C)CCCc4sc(N)c(C#N)c43)n2)n1` has an EC50 of over 1 µM (NCI-H727; 5 days).
The IC50 of `FC(F)(F)c1cc(OCc2cc(-c3ccc(Cl)cc3Cl)no2)c2ccccc2n1` is reported as over 100 µM (DND41; MTS; 72 h).
